The source made the active and inactive calls. The calls are words filed in the database; no cut-off is given here.
How the values were obtained:
Format in all cases: functional
Pseudomonas aeruginosa [1] = assay: Antibacterial activity against Pseudomonas aeruginosa assessed as growth inhibition at 100 ug/well after 24 hrs by agar well diffusion method; settings: for zone of inhibition at 100 µg/disc: read-out: DIZ
Summary of the method: (§1)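 Agar well diffusion on […] swabbed with a 24 h broth culture. Samples were dissolved in DMSO and loaded at three per-well amounts into 6 mm wells. Incubation was 37 °C for 24 h, then inhibition zone diameter was read in mm. DMSO served as the negative control. Runs were in duplicate and averaged.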

Pseudomonas aeruginosa [2] = assay: Antibacterial activity against Pseudomonas aeruginosa assessed as growth inhibition at 25 ug/well after 24 hrs by agar well diffusion method; settings: for zone of inhibition at 25 µg/disc: read-out: DIZ; summary of the method: as §1
Pseudomonas aeruginosa [3] = assay: Antibacterial activity against Pseudomonas aeruginosa assessed as growth inhibition at 50 ug/well after 24 hrs by agar well diffusion method; settings: for zone of inhibition at 50 µg/disc: read-out: DIZ; summary of the method: as §1
Klebsiella pneumoniae [4] = assay: Antibacterial activity against Klebsiella pneumoniae assessed as growth inhibition at 50 ug/well after 24 hrs by agar well diffusion method; settings: for zone of inhibition at 50 µg/disc: read-out: DIZ; summary of the method: as §1
Staphylococcus aureus [5] = assay: Antibacterial activity against Staphylococcus aureus assessed as growth inhibition at 50 ug/well after 24 hrs by agar well diffusion method; settings: for zone of inhibition at 50 µg/disc: read-out: DIZ; summary of the method: as §1
Staphylococcus aureus [6] = assay: Antibacterial activity against Staphylococcus aureus assessed as growth inhibition at 100 ug/well after 24 hrs by agar well diffusion method; settings: for zone of inhibition at 100 µg/disc: read-out: DIZ; summary of the method: as §1
Staphylococcus aureus [7] = assay: Antibacterial activity against Staphylococcus aureus assessed as growth inhibition at 25 ug/well after 24 hrs by agar well diffusion method; settings: for zone of inhibition at 25 µg/disc: read-out: DIZ; summary of the method: as §1
Klebsiella pneumoniae [8] = assay: Antibacterial activity against Klebsiella pneumoniae assessed as growth inhibition at 25 ug/well after 24 hrs by agar well diffusion method; settings: for zone of inhibition at 25 µg/disc: read-out: DIZ; summary of the method: as §1
Aspergillus niger [9] = assay: Antifungal activity against Aspergillus niger assessed as inhibition of spore germination at 25 ug/well after 48 hrs by agar well diffusion method; settings: for zone of inhibition at 25 µg/disc: read-out: DIZ
Summary of the method: (§2)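 Well diffusion using 6 mm bored wells loaded with DMSO solutions at three per-well amounts, with a DMSO negative control. Plates were held at 28 °C for 48 h, then zone of inhibition diameter was measured in mm. Runs were in duplicate and averaged.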

Bacillus subtilis [10] = assay: Antibacterial activity against Bacillus subtilis assessed as growth inhibition at 50 ug/well after 24 hrs by agar well diffusion method; settings: for zone of inhibition at 50 µg/disc: read-out: DIZ; summary of the method: as §1
Klebsiella pneumoniae [11] = assay: Antibacterial activity against Klebsiella pneumoniae assessed as growth inhibition at 100 ug/well after 24 hrs by agar well diffusion method; settings: for zone of inhibition at 100 µg/disc: read-out: DIZ; summary of the method: as §1
Aspergillus niger [12] = assay: Antifungal activity against Aspergillus niger assessed as inhibition of spore germination at 50 ug/well after 48 hrs by agar well diffusion method; settings: for zone of inhibition at 50 µg/disc: read-out: DIZ; summary of the method: as §2
Bacillus subtilis [13] = assay: Antibacterial activity against Bacillus subtilis assessed as growth inhibition at 100 ug/well after 24 hrs by agar well diffusion method; settings: for zone of inhibition at 100 µg/disc: read-out: DIZ; summary of the method: as §1
Bacillus subtilis [14] = assay: Antibacterial activity against Bacillus subtilis assessed as growth inhibition at 25 ug/well after 24 hrs by agar well diffusion method; settings: for zone of inhibition at 25 µg/disc: read-out: DIZ; summary of the method: as §1

Compound	growth inhibition (GI) (Pseudomonas aeruginosa [1])	growth inhibition (GI) (Pseudomonas aeruginosa [2])	growth inhibition (GI) (Pseudomonas aeruginosa [3])	growth inhibition (GI) (Staphylococcus aureus [7])	zone of inhibition at 50 µg/disc (Klebsiella pneumoniae [4])	zone of inhibition at 50 µg/disc (Staphylococcus aureus [5])	zone of inhibition at 100 µg/disc (Staphylococcus aureus [6])	zone of inhibition at 25 µg/disc (Staphylococcus aureus [7])	zone of inhibition at 25 µg/disc (Klebsiella pneumoniae [8])	zone of inhibition at 25 µg/disc (Aspergillus niger [9])	zone of inhibition at 50 µg/disc (Bacillus subtilis [10])	zone of inhibition at 100 µg/disc (Klebsiella pneumoniae [11])	zone of inhibition at 50 µg/disc (Aspergillus niger [12])	zone of inhibition at 100 µg/disc (Bacillus subtilis [13])	zone of inhibition at 25 µg/disc (Bacillus subtilis [14])	zone of inhibition at 100 µg/disc (Pseudomonas aeruginosa [1])	zone of inhibition at 50 µg/disc (Pseudomonas aeruginosa [3])	further results
Cc1ccc(-c2csc(NC3=NN(C(N)=S)[C@@H](c4ccc(C)cc4)C3)n2)cc1	inactive	inactive	inactive	inactive	–	–	–	–	–	–	–	–	–	–	–	–	–	growth inhibition (GI) (Klebsiella pneumoniae [4]): inactive; growth inhibition (GI) (Staphylococcus aureus [5]): inactive; growth inhibition (GI) (Staphylococcus aureus [6]): inactive; growth inhibition (GI) (Klebsiella pneumoniae [8]): inactive; growth inhibition (GI) (Aspergillus niger [9]): inactive; growth inhibition (GI) (Bacillus subtilis [10]): inactive; growth inhibition (GI) (Klebsiella pneumoniae [11]): inactive; zone of inhibition (Aspergillus niger [12]): inactive; growth inhibition (GI) (Bacillus subtilis [13]): inactive; growth inhibition (GI) (Bacillus subtilis [14]): inactive
NC(=S)n1nc(Nc2nc(-c3ccccc3)co2)cc1-c1ccccc1	inactive	inactive	inactive	–	9 mm	8 mm	10 mm	6 mm	7 mm	8 mm	9 mm	12 mm	9 mm	11 mm	7 mm	–	–	–
Cc1ccc(-c2coc(NC3=NN(C(N)=S)[C@@H](c4ccc(C)cc4)C3)n2)cc1	inactive	inactive	inactive	inactive	–	–	–	–	–	–	–	–	–	–	–	–	–	growth inhibition (GI) (Klebsiella pneumoniae [4]): inactive; growth inhibition (GI) (Staphylococcus aureus [5]): inactive; growth inhibition (GI) (Staphylococcus aureus [6]): inactive; growth inhibition (GI) (Klebsiella pneumoniae [8]): inactive; growth inhibition (GI) (Aspergillus niger [9]): inactive; growth inhibition (GI) (Bacillus subtilis [10]): inactive; growth inhibition (GI) (Klebsiella pneumoniae [11]): inactive; zone of inhibition (Aspergillus niger [12]): inactive; growth inhibition (GI) (Bacillus subtilis [13]): inactive; growth inhibition (GI) (Bacillus subtilis [14]): inactive
NC(=S)n1nc(Nc2nc(-c3ccccc3)c[nH]2)cc1-c1ccccc1	–	–	–	–	20 mm	20 mm	23 mm	18 mm	19 mm	19 mm	20 mm	24 mm	20 mm	22 mm	18 mm	14 mm	12 mm	zone of inhibition at 25 µg/disc (Pseudomonas aeruginosa [2]): 10 mm
Cc1ccc(-c2coc(Nc3cc(-c4ccc(C)cc4)n(-c4nc(-c5ccc(C)cc5)cs4)n3)n2)cc1	inactive	inactive	inactive	inactive	8 mm	6 mm	8 mm	–	6 mm	6 mm	8 mm	10 mm	8 mm	9 mm	6 mm	–	–	–
NC(=S)n1nc(Nc2nc(-c3ccc(Cl)cc3)co2)cc1-c1ccc(Cl)cc1	–	–	–	–	17 mm	17 mm	19 mm	15 mm	16 mm	10 mm	16 mm	20 mm	11 mm	19 mm	15 mm	12 mm	9 mm	zone of inhibition at 25 µg/disc (Pseudomonas aeruginosa [2]): 8 mm
Cc1ccc(-c2csc(Nc3cc(-c4ccc(C)cc4)n(C(N)=S)n3)n2)cc1	–	inactive	–	–	13 mm	13 mm	15 mm	11 mm	11 mm	12 mm	12 mm	16 mm	13 mm	14 mm	10 mm	8 mm	6 mm	–
